Measured values published in ChEMBL document CHEMBL1121654, “New antiarrhythmic agents. 6. Quantitative structure-activity relationships of aminoxylidides” (J Med Chem, 1981).

Legend:
[1] = Partition coefficient (logP); format: physicochemical; settings: octanol/water
Method in brief: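 1-Octanol/water partition by titration: 10–40 mL aqueous test compound (1 mM) with 4–25 mL 1-octanol, stirred vigorously, titrated with 0.1 N NaOH; apparent pKa′ calculated, from which partition coefficient obtained.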

Mus musculus [2] = species on record: Mus musculus; experiment: Compound was evaluated for ataxia in mice; format: functional
[3] = Therapeutic index is the ratio of ED50 (ataxia) to ED50 (protection) in mice; settings: mouse; read-out: TI
[4] = Dissociation constant (pKa); format: physicochemical
Mus musculus [5] = species on record: Mus musculus; experiment: Compound was evaluated for protection against tachycardia in mice; format: functional
Method in brief: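 Mice given test agent, then chloroform-induced tachycardia (modified Lawson method); efficacy scored as percentage of mice protected at each dose. Doses stepped ≥0.15 log unit up/down to give low, medium and high protection incidence; ED50 (mmol/kg) by Berkson logit chi-square method.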

[6] = Compound was evaluated for -Log [fraction ionized x ED50 (protection)]; format: ADME

SMILES | logP [1] | pKa [4] | p[BH+50] [6] | ED50 (Mus musculus [2]) [µmol/kg] | selectivity ratio [3] | ED50 (Mus musculus [5]) [µmol/kg]
Cc1cccc(C)c1NC(=O)CC(C)N (configuration not stated) | 0.84 | 8.71 | 0.62 | 1640 | 6.6 | 250
CCN(CC)C(C)CCCC(=O)Nc1c(C)cccc1C (configuration not stated) | 2.64 | 10.1 | 1 | 790 | 7.9 | 100
CCN(CC)CCCCCC(=O)Nc1c(C)cccc1C | 2.95 | 10.2 | 0.89 | 670 | 5.2 | 130
CCN(CC)C(C)CC(=O)Nc1c(C)cccc1C (configuration not stated) | 2.63 | 9.03 | 1.31 | 90 | 1.8 | 50
CCN(CC)C(C)CCC(=O)Nc1c(C)cccc1C (configuration not stated) | 2.66 | 9.87 | 0.68 | 1150 | 5.5 | 210
Cc1cccc(C)c1NC(=O)CCCCN | 1.02 | 9.81 | 0.51 | 1810 | 5.8 | 310
Cc1cccc(C)c1NC(=O)CCN | 0.62 | 8.75 | 0.16 | 2300 | 3.2 | 720
CCN(CC)CC(=O)Nc1c(C)cccc1C [LIDOCAINE] |  |  | 0.88 | 180 |  | 210
Cc1cccc(C)c1NC(=O)C(C)N (configuration not stated) [TOCAINIDE] | 0.76 | 7.54 | 0.5 | 760 | 1.4 | 550

Now from value to compound, other results behind:

logP [1] | pKa [4] | p[BH+50] [6] | SMILES | ED50 (Mus musculus [2]) [µmol/kg] | selectivity ratio [3] | ED50 (Mus musculus [5]) [µmol/kg]
2.21 | 8.83 | 0.9 | CCN(CC)CCC(=O)Nc1c(C)cccc1C | 210 | 1.6 | 130
1.41 | 9.79 | 0.72 | Cc1cccc(C)c1NC(=O)CCCC(C)N (configuration not stated) | 1170 | 6.2 | 190
2.42 | 9.96 | 0.92 | CCN(CC)CCCCC(=O)Nc1c(C)cccc1C | 660 | 5.5 | 120
0.71 | 9.35 | 0.1 | Cc1cccc(C)c1NC(=O)CCCN | 3250 | 4.1 | 800
1.29 | 10.1 | 0.57 | Cc1cccc(C)c1NC(=O)CCCCCN | 2070 | 7.7 | 270
2.73 | 7.93 | 0.88 | CCN(CC)C(C)C(=O)Nc1c(C)cccc1C (configuration not stated) | 130 | 0.8 | 170
1.08 | 9.36 | 0.45 | Cc1cccc(C)c1NC(=O)CCC(C)N (configuration not stated) | 2660 | 7.4 | 360
2.06 | 9.52 | 0.86 | CCN(CC)CCCC(=O)Nc1c(C)cccc1C | 760 | 5.4 | 140
1.53 | 7.33 | 0.94 | Cc1cccc(C)c1NC(=O)C(C)N(C)C (configuration not stated) | 200 | 0.8 | 250
3.48 | 10.2 | 1.4 | CCN(CC)CCCCCCC(=O)Nc1c(C)cccc1C | 830 | 21 | 40
0.45 | 7.42 | 0.37 | Cc1cccc(C)c1NC(=O)CN [GLYCINEXYLIDIDE] | 620 | 0.7 | 840
